In ChEMBL document CHEMBL1124543, “Antiulcer agents. 4. Conformational considerations and the antiulcer activity of substituted imidazo[1,2-a]pyridines and related analogues” (1989):

Columns and labels:
Format in all cases: functional
Canis familiaris [1] = experiment: Inhibition of histamine stimulated gastric acid secretion in adult mongrel dogs at 1 mg/kg i.v.; details: Canis lupus familiaris, Stomach, route intravenous
Method in brief: (§1)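 Mongrel dogs with surgically prepared Heidenhain pouches under histamine infusion; compound given iv (0.1–5 mg/kg) 1 h after infusion start. Pouch juice collected every 30 min, volume recorded, aliquot titrated for acid; outputs summed over 3 h post-dose, compared with the same animal's control. ED50 by linear regression.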

Canis familiaris [2] = experiment: Effective dose required to reduce acid out put when administered intravenously in dog; details: Canis lupus familiaris, iv; method in brief: as §1
Rattus norvegicus [3] = experiment: Antisecretory activity of intraperitoneally injected compound (40 mg/kg) in pylorus-ligated rat
Method in brief: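 Rats fasted 24 h, anesthetized, pylorus ligated; compound in 2.5% Tween 80 given ip (0.5 mL/200 g) at ligation. Killed 4 h later; gastric contents volume recorded, aliquots titrated with 0.1 N NaOH for acid output. Six rats per compound, eight controls; percent inhibition computed, Student's t test.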

Canis familiaris [4] = experiment: Inhibition of histamine stimulated gastric acid secretion in adult mongrel dogs at 8 mg/kg compound administered perorally; details: Canis lupus familiaris, Stomach, route oral
Method in brief: (§2)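 Heidenhain pouch mongrel dogs receiving histamine infusion; compound given orally by gavage 1 h after infusion began. Acid output from 30-min collections (volume, titrated aliquot) summed for 3 h after dosing, each dog its own control. ED50 derived by linear regression from percent inhibition across doses.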

Canis familiaris [5] = experiment: Effective dose required to reduce acid out put when administered perorally in dog; details: Canis lupus familiaris, po; method in brief: as §2
Canis familiaris [6] = experiment: Inhibition of histamine stimulated gastric acid secretion in adult mongrel dogs at 2 mg/kg compound administered perorally; details: Canis lupus familiaris, Stomach, route oral; method in brief: as §2
Canis familiaris [7] = experiment: Inhibition of histamine stimulated gastric acid secretion in adult mongrel dogs at 5 mg/kg i.v.; details: Canis lupus familiaris, Stomach, route intravenous; method in brief: as §1
Canis familiaris [8] = experiment: Inhibition of histamine stimulated gastric acid secretion in adult mongrel dogs at 4 mg/kg administered perorally; details: Canis lupus familiaris, Stomach, route oral; method in brief: as §2
Canis familiaris [9] = experiment: Inhibition of histamine stimulated gastric acid secretion in adult mongrel dogs at 2 mg/kg i.v.; details: Canis lupus familiaris, Stomach, route intravenous; method in brief: as §1
Rattus norvegicus [10] = experiment: Effective dose inhibiting ethanol-induced lesions was determined 1 h, after oral administration of absolute ethanol in rat
Method in brief: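 Rats fasted and water-deprived 20 h; compound in 0.4% methylcellulose/saline given orally (1–30 mg/kg) 30 min before oral absolute ethanol (1 mL). Killed 1 h after ethanol; stomach opened along greater curvature, linear hemorrhagic lesion lengths summed per stomach. ED50 for lesion inhibition by regression analysis.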

## Cc1nc2c(/C=C\c3ccccc3)cccn2c1C
Canis familiaris [1]
  inhibition in vivo at 1 mg/kg: 62%
Canis familiaris [2]
  ED50: 0.7 mg/kg
Rattus norvegicus [3]
  Inhibition: 83%
Canis familiaris [4]
  inhibition in vivo at 8 mg/kg: 74%
Canis familiaris [5]
  ED50: 4.8 mg/kg
Canis familiaris [6]
  inhibition in vivo at 2 mg/kg: 25%
Canis familiaris [7]
  inhibition in vivo at 5 mg/kg: 86%
Canis familiaris [8]
  inhibition in vivo at 4 mg/kg: 37%
Canis familiaris [9]
  inhibition in vivo at 2 mg/kg: 76%

## Cc1nc2c(/C=C\Cc3ccccc3)cccn2c1N
Canis familiaris [1]
  inhibition in vivo at 1 mg/kg: 32%
Rattus norvegicus [3]
  Inhibition: 52%
Rattus norvegicus [10]
  ED50: 8.6 mg/kg
Canis familiaris [8]
  inhibition in vivo at 4 mg/kg: 0%

## C/C(=C\c1ccccc1)c1cccn2c(C)c(C)nc12
Rattus norvegicus [3]
  Inhibition: 71%
Canis familiaris [4]
  inhibition in vivo at 8 mg/kg: 29%
Rattus norvegicus [10]
  ED50: 5 mg/kg
Canis familiaris [9]
  inhibition in vivo at 2 mg/kg: 44%

## Cc1nc2cccc(/C=C/c3ccccc3)n2c1C
Rattus norvegicus [10]
  ED50: 5.5 mg/kg
Canis familiaris [7]
  inhibition in vivo at 5 mg/kg: 0%
Canis familiaris [8]
  inhibition in vivo at 4 mg/kg: 0%

## Cc1nc2cc(/C=C/c3ccccc3)ccn2c1C
Rattus norvegicus [3]
  Inhibition: 40%
Canis familiaris [4]
  inhibition in vivo at 8 mg/kg: 0%
Canis familiaris [7]
  inhibition in vivo at 5 mg/kg: 0%

## Cc1nc2ccc(/C=C/c3ccccc3)cn2c1C
Rattus norvegicus [3]
  Inhibition: 55%
Canis familiaris [4]
  inhibition in vivo at 8 mg/kg: 0%
Rattus norvegicus [10]
  ED50: 1.7 mg/kg
Canis familiaris [7]
  inhibition in vivo at 5 mg/kg: 0%

## C(=C/c1cccn2c3c(nc12)CCCC3)/c1ccccc1
Rattus norvegicus [3]
  Inhibition: 62%
Rattus norvegicus [10]
  ED50: 7.3 mg/kg
Canis familiaris [9]
  inhibition in vivo at 2 mg/kg: 0%

## C(=C/c1cccn2c3c(nc12)CCC3)/c1ccccc1
Rattus norvegicus [3]
  Inhibition: 24%
Rattus norvegicus [10]
  ED50: 5.2 mg/kg
Canis familiaris [7]
  inhibition in vivo at 5 mg/kg: 8%

## Cc1nc2c(C/C=C\c3ccccc3)cccn2c1C
Rattus norvegicus [3]
  Inhibition: 58%
Canis familiaris [4]
  inhibition in vivo at 8 mg/kg: 0%
Rattus norvegicus [10]
  ED50: 5.5 mg/kg
Canis familiaris [7]
  inhibition in vivo at 5 mg/kg: 0%

## Cc1nc2c(/C=C/c3ccccc3)cccn2c1N
Rattus norvegicus [3]
  Inhibition: 33%
Canis familiaris [4]
  inhibition in vivo at 8 mg/kg: 6%
Rattus norvegicus [10]
  ED50: 13 mg/kg
Canis familiaris [7]
  inhibition in vivo at 5 mg/kg: 0%
Canis familiaris [9]
  inhibition in vivo at 2 mg/kg: 24%

## Cc1nc2c(/C=C/c3ccccc3)cccn2c1CC#N
Rattus norvegicus [3]
  Inhibition: 18%
Canis familiaris [4]
  inhibition in vivo at 8 mg/kg: 2%
Rattus norvegicus [10]
  ED50: 3 mg/kg
Canis familiaris [7]
  inhibition in vivo at 5 mg/kg: 18%
Canis familiaris [9]
  inhibition in vivo at 2 mg/kg: 0%

## CCc1nc2c(/C=C\c3ccccc3)cccn2c1C
Rattus norvegicus [3]
  Inhibition: 96%
Canis familiaris [4]
  inhibition in vivo at 8 mg/kg: 21%
Canis familiaris [9]
  inhibition in vivo at 2 mg/kg: 42%

## Cc1nc2c(/C=C\c3ccccc3)cccn2c1N
Canis familiaris [1]
  inhibition in vivo at 1 mg/kg: 66%
Rattus norvegicus [3]
  Inhibition: 83%
Canis familiaris [4]
  inhibition in vivo at 8 mg/kg: 4%
Rattus norvegicus [10]
  ED50: 23 mg/kg
Canis familiaris [6]
  inhibition in vivo at 2 mg/kg: 0%
Canis familiaris [7]
  inhibition in vivo at 5 mg/kg: 67%
Canis familiaris [9]
  inhibition in vivo at 2 mg/kg: 62%

## CCc1c(C)nc2c(/C=C\c3ccccc3)cccn12
Rattus norvegicus [3]
  Inhibition: 65%
Canis familiaris [4]
  inhibition in vivo at 8 mg/kg: 21%
Rattus norvegicus [10]
  ED50: 0.8 mg/kg
Canis familiaris [9]
  inhibition in vivo at 2 mg/kg: 12%
